The results in this text go back to ChEMBL document CHEMBL2331184, “The synthesis and SAR of calcitonin gene-related peptide (CGRP) receptor antagonists derived from tyrosine surrogates. Part 2” (Bioorg Med Chem Lett, 2013).

The target of data set [1] is T1, Cytochrome P450 3A4 (Homo sapiens, UniProt P08684). The data set is described as follows: (§1) Inhibition of CYP3A4 (unknown origin) using 7-benzyloxy-4-trifluoromethylcoumarin as substrate. Type of data set: ADME.
Data set [2] has as its target T1, Cytochrome P450 3A4. Put plainly: Inhibition of CYP3A4 (unknown origin) using 7-benzyloxy-resorufin as substrate. The format is ADME.
Data set [3] concerns the target Calcitonin gene-related peptide type 1 receptor (Homo sapiens) (UniProt Q16602). The data set is described as follows: (§2) Antagonist activity at CGRP receptor in human SK-N-MC cells assessed as inhibition of […]-induced cAMP production. Type of data set: functional, cell-based. In outline: (§3)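 Concentration-dependent inhibition of CGRP-stimulated cAMP production measured in SK-N-MC cells expressing the human CGRP receptor. Value reported as EC50.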
In general terms: Changes in cAMP serve as a functional read-out for many G protein-coupled receptors.

Data set [4] addresses T2, Calcitonin gene-related peptide type 1 receptor (Homo sapiens, UniProt O60894+Q16602). The data set is described as follows: Binding affinity to CGRP receptor (unknown origin).
The nature of data set [5]: Plasma concentration in marmoset at 0.03 g/kg, sc after 15 mins. Type of data set: ADME, organism-based, Callithrix jacchus. Conditions: 30 mg/kg. The essentials: (§4)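 Marmosets were anesthetized. Facial blood flow was raised by iv haCGRP (10 µg/kg) given at −30, 15, 60 and 105 min and read by laser Doppler flowmetry. The antagonist (racemate) was given SC at 0 min and compared with vehicle-treated animals, n = 5. Plasma levels were taken at 15, 60 and 105 min.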

The nature of data set [6]: Plasma concentration in marmoset at 0.03 g/kg, sc after 105 mins. The format is ADME, organism-based, Callithrix jacchus. Conditions: 30 mg/kg. The essentials: as §4
Another data set has as its system Callithrix jacchus. The data set is described as follows: Inhibition of CGRP-induced increases in marmoset facial blood flow at 0.03 g/kg, sc after 60 to 105 mins by doppler flowmetry. The format is functional, organism-based. In outline: as §4
The nature of data set [7]: Plasma concentration in marmoset at 0.03 g/kg, sc after 60 mins. The format is ADME, organism-based, Callithrix jacchus. As to conditions: 30 mg/kg. In outline: as §4
Data set [8] in a line: Reversal of CGRP-induced dilation on human intracranial arteries. Type of data set: functional, Artery. The essentials:
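Ex vivo human intracranial artery rings were mounted between two wire hooks on a force transducer to record tone. Rings were precontracted with 10 mM KCl and fully dilated with 1 nM haCGRP. Dilation was then reversed by cumulative half-log additions of antagonist.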

The target of data set [9] is T2, Calcitonin gene-related peptide type 1 receptor. The description is as §2. The format is functional, cell-based. The essentials: as §3
In the next data set the target is CYP3A4 (Homo sapiens, UniProt P08684). Described as §1. Type of data set: ADME. As to conditions: probe 7-benzyloxy-4-trifluoromethylcoumarin.
Chain of CYP3A4 (P08684 whole entry): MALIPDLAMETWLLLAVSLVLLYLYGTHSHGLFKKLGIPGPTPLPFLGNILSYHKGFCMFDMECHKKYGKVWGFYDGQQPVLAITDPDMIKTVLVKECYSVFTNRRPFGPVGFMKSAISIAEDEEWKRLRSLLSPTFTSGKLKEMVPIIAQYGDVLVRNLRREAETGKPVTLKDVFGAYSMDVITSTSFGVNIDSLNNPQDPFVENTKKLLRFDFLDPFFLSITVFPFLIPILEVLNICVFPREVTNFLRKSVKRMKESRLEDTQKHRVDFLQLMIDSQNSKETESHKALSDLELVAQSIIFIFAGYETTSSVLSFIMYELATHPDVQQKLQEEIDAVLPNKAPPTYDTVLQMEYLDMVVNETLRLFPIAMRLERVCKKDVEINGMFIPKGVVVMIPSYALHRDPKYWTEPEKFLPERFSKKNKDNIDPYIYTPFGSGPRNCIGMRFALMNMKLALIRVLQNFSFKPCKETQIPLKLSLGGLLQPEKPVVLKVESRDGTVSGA
The nature of data set [10]: Tmax in rabbit at 0.6 mg/kg administered intranasally. The format is ADME, organism-based, Oryctolagus cuniculus. Further details: dose 0.6 mg/kg. Conditions: in vivo, inhaled or intranasal. The essentials:
(§5)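 Rabbits were dosed intranasally with a spray of a 10 mg/mL aqueous solution of the HCl salt, at 0.6 mg/kg. […] Intranasal bioavailability was derived from these plasma levels.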

The target in data set [11] is T3, Nuclear receptor subfamily 1 group I member 2 (Homo sapiens, UniProt O75469).
T3 sequence (O75469 whole entry): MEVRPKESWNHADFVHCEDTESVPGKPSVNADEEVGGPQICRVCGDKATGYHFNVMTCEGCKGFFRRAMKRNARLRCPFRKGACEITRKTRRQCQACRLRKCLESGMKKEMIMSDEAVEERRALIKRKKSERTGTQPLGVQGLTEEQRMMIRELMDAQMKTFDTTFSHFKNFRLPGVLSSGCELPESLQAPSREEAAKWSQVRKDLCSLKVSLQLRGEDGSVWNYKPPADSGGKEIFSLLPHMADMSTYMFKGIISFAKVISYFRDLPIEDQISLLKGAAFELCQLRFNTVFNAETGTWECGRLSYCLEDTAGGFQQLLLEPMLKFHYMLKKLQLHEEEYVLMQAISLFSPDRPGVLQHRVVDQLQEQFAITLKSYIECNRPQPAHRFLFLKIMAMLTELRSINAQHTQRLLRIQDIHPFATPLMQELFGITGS
The data set is described as follows: Activation of PXR (unknown origin).

Data set [12] is described as follows: Aqueous solubility of the compound at pH 4.0 to 6.2. Type of data set: physicochemical. Conditions: aqueous solution.
In a further data set the test system is Salmonella typhimurium. The data set is described as follows: Genotoxicity in Salmonella typhimurium by Ames test. Type of data set: toxicity, organism-based. As to conditions: salmonella enterica subsp. enterica serovar typhimurium. Background: The Ames test uses bacterial strains that need an amino acid and regain growth without it when mutated back.
Data set [13] can be described thus: Bioavailability in rabbit at 0.6 mg/kg administered intranasally. Type of data set: ADME, organism-based, Oryctolagus cuniculus. As to conditions: in vivo, inhaled or intranasal. The essentials: as §5

Activity calls are given as the source filed them. The calls are words filed in the database; no cut-off is given here.

T1 sequence (P08684 whole entry): as the sequence (P08684 whole entry) above
Chain of Calcitonin gene-related peptide type 1 receptor (Homo sapiens) (Q16602 whole entry): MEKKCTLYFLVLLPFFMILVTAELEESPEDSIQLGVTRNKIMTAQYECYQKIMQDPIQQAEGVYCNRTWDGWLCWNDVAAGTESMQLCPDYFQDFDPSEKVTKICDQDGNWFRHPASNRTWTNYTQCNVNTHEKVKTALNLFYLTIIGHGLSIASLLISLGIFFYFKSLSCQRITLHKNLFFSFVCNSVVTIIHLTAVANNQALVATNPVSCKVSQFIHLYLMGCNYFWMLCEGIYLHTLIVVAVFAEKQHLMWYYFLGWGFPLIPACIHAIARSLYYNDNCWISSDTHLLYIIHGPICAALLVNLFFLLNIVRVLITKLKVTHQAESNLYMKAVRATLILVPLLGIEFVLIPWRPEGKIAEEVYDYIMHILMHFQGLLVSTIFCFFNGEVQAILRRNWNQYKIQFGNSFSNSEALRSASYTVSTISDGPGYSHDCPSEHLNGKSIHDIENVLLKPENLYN
T2 sequence (Q16602 whole entry, one chain of several): as the sequence (Q16602 whole entry) above

What is called IC50 is the concentration that gives 50% inhibition. Broadly, the Ki is a measure of affinity in units of concentration, obtained from inhibition or displacement. With `CCc1cc(CC(NC(=O)N2CCC(N3Cc4ccccc4NC3=O)CC2)C(=O)N2CCC(N3CCCCC3)CC2)cc2cn[nH]c12` (racemic), the IC50 at Cytochrome P450 3A4 [1] is 25000 nM; against Cytochrome P450 3A4 [2], 450 nM. The inhibition entry in [3] was “Active”. The Ki in data set [4] worked out at 0.005 nM.

In turn, `Cc1cc(CC(NC(=O)N2CCC(N3Cc4ccccc4NC3=O)CC2)C(=O)N2CCC(N3CCCCC3)CC2)cc2cn[nH]c12` (racemic) gave a concentration at 0.25 h in data set [5] of 4.7 nM. In data set [6], this molecule came in with a concentration at 1.75 h of 11 nM. Also, the inhibition result (in data set [3]; with Callithrix jacchus) was “Active” in each case. The concentration at 1 h in data set [7] is 13 nM. In data set [4], the Ki was 0.012 nM.

What is called EC50 is the concentration at which the effect is half-maximal. With `Cc1cc(C[C@@H](NC(=O)N2CCC(N3Cc4ccccc4NC3=O)CC2)C(=O)N2CCC(N3CCCCC3)CC2)cc2cn[nH]c12` [listing 1 of 2 here], the results for the EC50 in [8] and in data set [9] were 0.05 nM and 0.017 nM, respectively. Also, in data set [4], the Ki was determined as 0.0073 nM.

Take `O=C(N[C@H](Cc1ccc2[nH]ncc2c1)C(=O)N1CCC(N2CCCCC2)CC1)N1CCC(N2Cc3ccccc3NC2=O)CC1`: at CYP3A4, the IC50 was > 40000 nM. The EC50 in data set [8] was determined as 1.2 nM. In data set [3], the inhibition result was “Active”.

On to `N#Cc1cc(C[C@@H](NC(=O)N2CCC(N3Cc4ccccc4NC3=O)CC2)C(=O)N2CCC(N3CCCCC3)CC2)cc2oc(=O)[nH]c12`, for which, in [3], the inhibition entry was “Active”. Further, the Ki in [4] came out at 11 nM.

Broadly, the Tmax is the time from dosing to the highest level. One may read the solubility as the dissolved amount per volume that the medium holds. Read a low solubility as a poorly soluble substance. Usually bioavailability stands for the share of a dose that reaches the circulation, judged against a reference dose that is usually intravenous. For `Cc1cc(C[C@@H](NC(=O)N2CCC(N3Cc4ccccc4NC3=O)CC2)C(=O)N2CCC(N3CCCCC3)CC2)cc2cn[nH]c12.Cl`, the time of peak concentration (Tmax) in [10] is 10 min. For the same molecule, the Activity entry in data set [11] is given as “Not Active”; in the data set with Salmonella typhimurium, “Non-toxic”. In data set [12], this molecule showed a solubility of 13 mg/mL. The bioavailability in [13] is 42%.

For `CCc1cc(CC(NC(=O)N2CCC(N3Cc4ccccc4NC3=O)CC2)C(=O)N2CCC(N3CCCCC3)CC2)cc2c(C)n[nH]c12` (racemic), the results for the IC50 against Cytochrome P450 3A4 [1] and on Cytochrome P450 3A4 [2] were > 40000 nM and 6900 nM, respectively. In [3], the inhibition result is “Active”. For the same molecule, the Ki in data set [4] was 0.048 nM.

In the case of `Cc1cc(C[C@H](NC(=O)N2CCC(N3Cc4ccccc4NC3=O)CC2)C(=O)N2CCC(N3CCCCC3)CC2)cc2cn[nH]c12`, the inhibition entry in data set [3] was “Active”. Further, the Ki in data set [4] is 27 nM.

Turning to `O=C(NC(Cc1cc(Cl)c2[nH]ncc2c1)C(=O)N1CCC(N2CCCCC2)CC1)N1CCC(N2Cc3ccccc3NC2=O)CC1` (racemic), the IC50 amounted to 13000 nM against Cytochrome P450 3A4 [1] and 180 nM on Cytochrome P450 3A4 [2]. Also, in data set [3], the inhibition result was “Active”. Besides, the Ki in data set [4] stood at 0.011 nM.

In the case of `Cc1cc(C[C@@H](NC(=O)N2CCC(N3Cc4ccccc4NC3=O)CC2)C(=O)N2CCC(N3CCCCC3)CC2)cc2cn[nH]c12` [listing 2 of 2 here], the inhibition entry in [3] was “Active”.

For `Cc1cc(C[C@@H](NC(=O)N2CCC(N3Cc4ccccc4NC3=O)CC2)C(=O)N2CCC(N3CCCCC3)CC2)cc2nn[nH]c12`, the inhibition entry in data set [3] was “Active”.

In the case of `Cc1cc(C[C@@H](NC(=O)N2CCC(N3Cc4ccccc4NC3=O)CC2)C(=O)N2CCC(N3CCCCC3)CC2)c(Cl)c2cn[nH]c12`, the IC50 against Cytochrome P450 3A4 [1] was determined as 3500 nM; against Cytochrome P450 3A4 [2], 1600 nM. For the same molecule, the inhibition entry in data set [3] was “Active”. Moreover, the Ki in data set [4] was 0.032 nM.

For the molecule `O=C(N[C@H](Cc1cc(Br)c2[nH]c(=O)oc2c1)C(=O)N1CCC(N2CCCCC2)CC1)N1CCC(N2Cc3ccccc3NC2=O)CC1`, the IC50 was > 40000 nM against Cytochrome P450 3A4 [1] and 7200 nM on Cytochrome P450 3A4 [2]. The inhibition result in data set [3] was “Active”. Further, in [4], the Ki stood at 0.023 nM.

Turning to `O=C(N[C@H](Cc1cc(Cl)c2[nH]c(=O)oc2c1)C(=O)N1CCC(N2CCCCC2)CC1)N1CCC(N2Cc3ccccc3NC2=O)CC1`, the IC50 was > 40000 nM on Cytochrome P450 3A4 [1] and 17000 nM at Cytochrome P450 3A4 [2]. Moreover, the inhibition result in data set [3] is “Active”. Moreover, the inhibitory constant (Ki) in data set [4] is 0.039 nM.

As to `CC(C)c1cc(CC(NC(=O)N2CCC(N3Cc4ccccc4NC3=O)CC2)C(=O)N2CCC(N3CCCCC3)CC2)cc2cn[nH]c12` (racemic), half-maximal inhibition against Cytochrome P450 3A4 [2] (IC50) was put at 370 nM. In addition, the inhibition result in data set [3] is “Active”. For the same molecule, the Ki in data set [4] was found to be 0.22 nM.

For `O=C(N[C@H](Cc1cc2oc(=O)[nH]c2cc1Cl)C(=O)N1CCC(N2CCCCC2)CC1)N1CCC(N2Cc3ccccc3NC2=O)CC1`, the concentration for half-maximal inhibition (IC50) at Cytochrome P450 3A4 [1] is > 40000 nM; at Cytochrome P450 3A4 [2] it was 5000 nM. In [3], the inhibition result is “Active”. Moreover, the Ki in [4] was 0.28 nM.

`O=C(N[C@H](Cc1cc(I)c2[nH]c(=O)oc2c1)C(=O)N1CCC(N2CCCCC2)CC1)N1CCC(N2Cc3ccccc3NC2=O)CC1`: the 50% inhibitory concentration (IC50) at Cytochrome P450 3A4 [1] is 32000 nM; on Cytochrome P450 3A4 [2], 5500 nM. Also, the inhibition entry in data set [3] is “Active”. Besides, in data set [4], the Ki is 0.055 nM.

For the molecule `O=C(N[C@H](Cc1cc2oc(=O)[nH]c2cc1Br)C(=O)N1CCC(N2CCCCC2)CC1)N1CCC(N2Cc3ccccc3NC2=O)CC1`, the inhibition entry in [3] is “Active”. Moreover, in [4], the inhibition constant (Ki) was 0.14 nM.

On to `Cc1cc(C[C@@H](NC(=O)N2CCC(N3Cc4ccccc4NC3=O)CC2)C(=O)N2CCC(N3CCCCC3)CC2)cc2[nH]nnc12`, for which the values for the half-maximal inhibitory concentration (IC50) against Cytochrome P450 3A4 [1] and against Cytochrome P450 3A4 [2] were > 40000 nM and 7300 nM, respectively. For the same molecule, the Ki in data set [4] is 0.015 nM.
